According to PubChem BioAssay:
Active and inactive are the calls of the source.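 Rule for the calls, unless noted: active = viability at or below 10% of carrier control in both of two separate runs; inconclusive = viability at or below 10% in only one of the two runs; inactive = the rest.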

Assays:
[1] = molecular target: Pantothenate synthetase (Mycobacterium tuberculosis (strain ATCC 25618 / H37Rv)) (UniProt P9WIL5); test: Coupled enzyme confirmation of inhibitors against recombinant Mtb PanC (AID 375; call rule not given here;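 note: 0% = full reaction with vehicle and 100% = no enzyme background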); conditions: coupled enzyme assay; at 10 µM, stronger effect = higher value
Sequence of Pantothenate synthetase (Mycobacterium tuberculosis (strain ATCC 25618 / H37Rv)) (P9WIL5 whole entry, looked up): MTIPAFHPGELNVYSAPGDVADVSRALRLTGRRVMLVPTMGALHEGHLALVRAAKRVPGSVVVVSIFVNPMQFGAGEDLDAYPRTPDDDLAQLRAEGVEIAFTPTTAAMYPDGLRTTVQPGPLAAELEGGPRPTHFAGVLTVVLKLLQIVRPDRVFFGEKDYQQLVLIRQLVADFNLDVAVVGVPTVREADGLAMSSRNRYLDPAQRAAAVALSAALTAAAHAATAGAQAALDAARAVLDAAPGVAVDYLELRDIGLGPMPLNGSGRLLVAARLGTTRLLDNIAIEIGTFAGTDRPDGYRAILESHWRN

[2] = Her2 expression decrease, cell viability multiplex – SKBR3 breast tumor cells, AlphaScreen, ATP viability, primary screen (AID 461;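 active = Her2 level under about 52% in both replicate screens, with viability over 70% of control, limit read from the data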;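 for Her2 level: lower value means less Her2 protein in the cells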;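 for viability: percent of carrier control wells set as 100% viability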); conditions: SKBR3 Her2 protein level, 18-24 h, measured here: SKBR3 viability, ATP luminescence, at 10 µM
[3] = molecular target: Receptor tyrosine-protein kinase erbB-2 (Homo sapiens) (UniProt P04626); test: as above; conditions: 18-24 h, at 10 µM, stronger effect = lower value
Sequence of Receptor tyrosine-protein kinase erbB-2 (Homo sapiens) (P04626 whole entry, looked up): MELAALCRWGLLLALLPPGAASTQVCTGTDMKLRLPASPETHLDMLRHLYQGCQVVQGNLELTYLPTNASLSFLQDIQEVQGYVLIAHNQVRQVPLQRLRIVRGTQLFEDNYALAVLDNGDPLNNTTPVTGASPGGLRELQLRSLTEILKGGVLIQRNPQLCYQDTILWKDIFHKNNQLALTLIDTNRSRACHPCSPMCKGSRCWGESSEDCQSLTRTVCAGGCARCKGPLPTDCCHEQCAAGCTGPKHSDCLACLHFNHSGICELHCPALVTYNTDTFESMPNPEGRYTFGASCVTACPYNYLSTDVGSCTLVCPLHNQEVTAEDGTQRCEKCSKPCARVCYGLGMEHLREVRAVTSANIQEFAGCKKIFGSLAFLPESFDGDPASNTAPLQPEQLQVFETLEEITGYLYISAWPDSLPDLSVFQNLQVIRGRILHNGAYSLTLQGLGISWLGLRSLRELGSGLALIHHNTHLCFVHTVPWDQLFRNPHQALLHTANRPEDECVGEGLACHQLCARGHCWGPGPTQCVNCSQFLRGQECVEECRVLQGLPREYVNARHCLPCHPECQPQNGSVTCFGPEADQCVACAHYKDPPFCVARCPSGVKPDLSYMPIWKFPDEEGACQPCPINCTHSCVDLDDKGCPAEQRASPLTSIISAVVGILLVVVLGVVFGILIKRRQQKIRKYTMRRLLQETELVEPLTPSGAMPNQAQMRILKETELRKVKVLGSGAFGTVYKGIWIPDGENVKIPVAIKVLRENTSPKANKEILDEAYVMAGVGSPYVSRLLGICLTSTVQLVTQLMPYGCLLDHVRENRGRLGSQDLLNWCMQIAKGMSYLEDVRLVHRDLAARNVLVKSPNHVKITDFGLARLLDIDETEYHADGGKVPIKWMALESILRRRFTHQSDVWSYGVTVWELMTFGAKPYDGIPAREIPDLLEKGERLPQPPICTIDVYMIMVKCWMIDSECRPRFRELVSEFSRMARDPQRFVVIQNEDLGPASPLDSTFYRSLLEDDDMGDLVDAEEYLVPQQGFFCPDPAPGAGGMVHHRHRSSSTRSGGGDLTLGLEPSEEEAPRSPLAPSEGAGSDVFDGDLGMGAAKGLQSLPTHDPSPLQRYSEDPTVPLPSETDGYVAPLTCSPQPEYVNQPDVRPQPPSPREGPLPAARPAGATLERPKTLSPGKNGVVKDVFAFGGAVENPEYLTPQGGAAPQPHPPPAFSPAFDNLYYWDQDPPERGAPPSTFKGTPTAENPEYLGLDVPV

[4] = reduced viability of SK-BR-3 breast cancer cells – cell-based, 24 h, human, pilot screen (AID 572); conditions: SK-BR-3 viability, CellTiter-Glo luminescence, at 10 µM, stronger effect = lower value;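 note: compound exposure lasted between 18 and 24 h rather than exactly 24 h; 100% = carrier-treated control wells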
[5] = HUVEC growth inhibition – cell-based, human, primary screen (AID 575;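 active = viability at or below 30% in both replicate assays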;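 note: 100% = median of untreated cell wells with 0.1% DMSO on each plate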); conditions: HUVEC proliferation, CellTiter-Glo luminescence, 72 h; at 10 µM; stronger effect = lower value
Summary of the method: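 Test system: HUVEC primary cells. Quantity: 1250 endothelial cells in each well. Dosing: single-point 10 µM, DMSO 0.1% final. Incubation: 72 h treatment at 37 °C. Measured by: CTG luminescence. Control set: DMSO cell controls and MePR drug controls. Plate: collagen-coated 384-well format.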

[6] = H69AR cell proliferation blockers – human, duplicate replicates, primary screen (AID 580;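 active = viability at or under a set limit in both replicates, limit being median viability minus 3 SD, cut at about 48% in these data, passing the limit was not always enough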;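 note: 100% = mean luminescence of untreated wells and 0% = no signal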); conditions: H69AR lung tumor cells viability, ATP luminescence, 72 h; at 10 µM; stronger effect = lower value
[7] = MRP1 drug-resistance reversers in H69AR cells – cell-based, doxorubicin co-treatment, pilot screen (AID 601;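 active = viability loss from added drug above about 55%, and viability with drug at most 40%, in both replicates, limit read from the data, passing the limit was not always enough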); conditions: CellTiter-Glo, 72 h, at 10 µM; for differential viability (reversal): stronger effect = higher value
[8] = yeast transport mutant growth inhibition pilot in 384-well plates, post-Golgi transport modulator project (AID 636; in the data active = inhibition above about 31%); conditions: absorbance 615 nm, about 18 h, stronger effect = higher value
[9] = growth suppression of yeast trafficking mutant, preliminary HTS, modulators of trafficking downstream of Golgi apparatus project, 1536-format plate, OD 615 nm (AID 637; in the data active = inhibition above about 30%); conditions: yeast transport mutant growth, absorbance 615 nm, 18 h; stronger effect = higher value
[10] = H69AR cells + 2 uM doxorubicin, measured here: viability with 2 uM doxorubicin, stronger effect = lower value
[11] = H69AR cells, compound alone cytotoxicity

SMILES: COc1cc(C2NCc3ccccc3-n3cccc32)ccc1O (centres undefined)
- inhibition [1]: 0% (inactive)
- viability [2]: 104%
- Her2 level [3]: 102% (inactive)
- viability [4]: 104% (inactive)
- viability [5]: 105% (inactive)
- viability [6]: 101% (inactive)
- differential viability (reversal) ([7]; H69AR cells + 2 uM doxorubicin): 9.64% (inactive)
- viability [7, 10]: 90.9%
- viability [7, 11]: 101%
- inhibition [8]: -5.79% (inactive)
- inhibition [9]: -1.27% (inactive)

SMILES: O=C1CC(N2CCC(n3c(=O)[nH]c4ccccc43)CC2)C(=O)N1c1ccc(F)cc1 (centres undefined)
- inhibition [1]: 5% (inactive)
- viability [2]: 93.5%
- Her2 level [3]: 67.5% (inactive)
- viability [4]: 93.5% (inactive)
- viability [5]: 80.7% (inactive)
- viability [6]: 103% (inactive)
- differential viability (reversal) ([7]; H69AR cells + 2 uM doxorubicin): 3.01% (inactive)
- viability [7, 10]: 100%
- viability [7, 11]: 103%
- inhibition [8]: -4.74% (inactive)
- inhibition [9]: -6.5% (inactive)

SMILES: CCOC(=O)C(O)(c1ccc(N(CC)C(=O)OC)cc1)C(F)(F)F (centres undefined)
- inhibition [1]: 0% (inactive)
- viability [2]: 99.5%
- Her2 level [3]: 105% (inactive)
- viability [4]: 99.5% (inactive)
- viability [5]: 110% (inactive)
- viability [6]: 109% (inactive)
- differential viability (reversal) ([7]; H69AR cells + 2 uM doxorubicin): 20.5% (inactive)
- viability [7, 10]: 88.3%
- viability [7, 11]: 109%
- inhibition [8]: -5.53% (inactive)
- inhibition [9]: 5.74% (inactive)

SMILES: O=C1OCCC1NC1=NCCC1 (centres undefined)
- inhibition [1]: 0% (inactive)
- viability [2]: 92%
- Her2 level [3]: 91% (inactive)
- viability [4]: 92% (inactive)
- viability [5]: 111% (inactive)
- viability [6]: 100% (inactive)
- differential viability (reversal) ([7]; H69AR cells + 2 uM doxorubicin): 13.1% (inactive)
- viability [7, 10]: 87.1%
- viability [7, 11]: 100%
- inhibition [8]: -0.78% (inactive)
- inhibition [9]: -5.41% (inactive)

SMILES: CC(=O)C1C(=O)NC23CCCCC2C1c1ccccc1O3 (centres undefined)
- inhibition [1]: 0% (inactive)
- viability [2]: 88%
- Her2 level [3]: 91.5% (inactive)
- viability [4]: 88% (inactive)
- viability [5]: 109% (inactive)
- viability [6]: 99.3% (inactive)
- differential viability (reversal) ([7]; H69AR cells + 2 uM doxorubicin): 4.31% (inactive)
- viability [7, 10]: 95%
- viability [7, 11]: 99.3%
- inhibition [8]: -3.87% (inactive)
- inhibition [9]: -0.16% (inactive)

SMILES: COc1ccccc1OCCCn1cc(C(=O)c2ccco2)c2ccccc21
- inhibition [1]: 0% (inactive)
- viability [2]: 106%
- Her2 level [3]: 96% (inactive)
- viability [4]: 106% (inactive)
- viability [5]: 74.9% (inactive)
- viability [6]: 77.5% (inactive)
- differential viability (reversal) ([7]; H69AR cells + 2 uM doxorubicin): -5.27% (inactive)
- viability [7, 10]: 82.7%
- viability [7, 11]: 77.5%
- inhibition [8]: -4.73% (inactive)
- inhibition [9]: -5.33% (inactive)

SMILES: COC(=O)c1cncn1C(C)c1ccccc1 (centres undefined)
- inhibition [1]: 0% (inactive)
- viability [2]: 88.5%
- Her2 level [3]: 80.5% (inactive)
- viability [4]: 88.5% (inactive)
- viability [5]: 108% (inactive)
- viability [6]: 95% (inactive)
- differential viability (reversal) ([7]; H69AR cells + 2 uM doxorubicin): 6.07% (inactive)
- viability [7, 10]: 88.9%
- viability [7, 11]: 95%
- inhibition [8]: -4.46% (inactive)
- inhibition [9]: -5.25% (inactive)

SMILES: Cn1c(=O)cc(SCC(=O)N2CCC3(CC2)OCCO3)c2ccc(Cl)cc21
- inhibition [1]: 9% (inactive)
- viability [2]: 116%
- Her2 level [3]: 94.5% (inactive)
- viability [4]: 116% (inactive)
- viability [5]: 87.6% (inactive)
- viability [6]: 79.1% (inactive)
- differential viability (reversal) ([7]; H69AR cells + 2 uM doxorubicin): 8.79% (inactive)
- viability [7, 10]: 70.3%
- viability [7, 11]: 79.1%
- inhibition [8]: -3.03% (inactive)
- inhibition [9]: 1.77% (inactive)

SMILES: COc1ccccc1N1CCN(Cc2cccc(OC)c2O)CC1
- inhibition [1]: 0% (inactive)
- viability [2]: 89%
- Her2 level [3]: 93% (inactive)
- viability [4]: 89% (inactive)
- viability [5]: 118% (inactive)
- viability [6]: 91.6% (inactive)
- differential viability (reversal) ([7]; H69AR cells + 2 uM doxorubicin): 5.07% (inactive)
- viability [7, 10]: 86.6%
- viability [7, 11]: 91.6%
- inhibition [8]: -5% (inactive)
- inhibition [9]: 5.25% (inactive)

SMILES: O=C(c1ccc2nc(-c3ccco3)c(-c3ccco3)nc2c1)N1CCC2(CC1)OCCO2
- inhibition [1]: 0% (inactive)
- viability [2]: 93%
- Her2 level [3]: 106% (inactive)
- viability [4]: 93% (inactive)
- viability [5]: 97.1% (inactive)
- viability [6]: 90.5% (inactive)
- differential viability (reversal) ([7]; H69AR cells + 2 uM doxorubicin): 7.87% (inactive)
- viability [7, 10]: 82.7%
- viability [7, 11]: 90.5%
- inhibition [8]: -4.87% (inactive)
- inhibition [9]: 4.33% (inactive)

SMILES: CCCCn1c(O)c(C(CC)=Nc2cccc(C(=O)O)c2)c(=O)[nH]c1=O
- inhibition [1]: 0% (inactive)
- viability [2]: 97.5%
- Her2 level [3]: 92% (inactive)
- viability [4]: 97.5% (inactive)
- viability [5]: 96.9% (inactive)
- viability [6]: 102% (inactive)
- differential viability (reversal) ([7]; H69AR cells + 2 uM doxorubicin): 9.65% (inactive)
- viability [7, 10]: 92.6%
- viability [7, 11]: 102%
- inhibition [8]: -2.67% (inactive)
- inhibition [9]: -4.13% (inactive)

SMILES: COc1ccc(S(=O)(=O)NC(CC(=O)N2CCC3(CC2)OCCO3)c2ccco2)cc1 (centres undefined)
- inhibition [1]: 0% (inactive)
- viability [2]: 134%
- Her2 level [3]: 106% (inactive)
- viability [4]: 134% (inactive)
- viability [5]: 101% (inactive)
- viability [6]: 93.9% (inactive)
- differential viability (reversal) ([7]; H69AR cells + 2 uM doxorubicin): 5.91% (inactive)
- viability [7, 10]: 88%
- viability [7, 11]: 93.9%
- inhibition [8]: -8.77% (inactive)
- inhibition [9]: -0.48% (inactive)

SMILES: CCCCn1c(O)c(C(C)=NCCc2ccccc2)c(=O)[nH]c1=O
- inhibition [1]: 0% (inactive)
- viability [2]: 88.5%
- Her2 level [3]: 89.5% (inactive)
- viability [4]: 88.5% (inactive)
- viability [5]: 95.6% (inactive)
- viability [6]: 100% (inactive)
- differential viability (reversal) ([7]; H69AR cells + 2 uM doxorubicin): 4.16% (inactive)
- viability [7, 10]: 95.9%
- viability [7, 11]: 100%
- inhibition [8]: -0.26% (inactive)
- inhibition [9]: 9.51% (inactive)

SMILES: CC(C)CC12CN3CCN(CC(C3)/C1=N/O)C2
- inhibition [1]: 0% (inactive)
- viability [2]: 107%
- Her2 level [3]: 101% (inactive)
- viability [4]: 107% (inactive)
- viability [5]: 108% (inactive)
- viability [6]: 96.4% (inactive)
- differential viability (reversal) ([7]; H69AR cells + 2 uM doxorubicin): 8.57% (inactive)
- viability [7, 10]: 87.8%
- viability [7, 11]: 96.4%
- inhibition [8]: -5.54% (inactive)
- inhibition [9]: -0.98% (inactive)
